Laboratory results from the M2OR odorant receptor database.
Changes are numbered by the printed parent chain.

Key:
Conditions in all cases: stereoisomer not certain
O56A4 I247V = tested on: T1, O56A4 I247V
T1 sequence (whole entry): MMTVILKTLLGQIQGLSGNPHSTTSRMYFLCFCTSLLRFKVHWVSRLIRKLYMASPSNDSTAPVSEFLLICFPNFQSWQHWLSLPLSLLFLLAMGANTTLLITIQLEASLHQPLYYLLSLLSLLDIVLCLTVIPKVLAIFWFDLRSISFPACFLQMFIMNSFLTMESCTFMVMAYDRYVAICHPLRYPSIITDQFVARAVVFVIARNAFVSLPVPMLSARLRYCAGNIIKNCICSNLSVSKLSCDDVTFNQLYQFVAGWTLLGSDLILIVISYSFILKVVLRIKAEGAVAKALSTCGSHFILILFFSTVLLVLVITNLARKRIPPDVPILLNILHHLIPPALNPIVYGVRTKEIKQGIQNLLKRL
Method in brief: (§1)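 Each receptor–molecule pair is labelled responsive or non-responsive (inactive) according to whether the original authors judged the measured signal statistically different from baseline. The data were taken from the main text and supplementary material of published papers and checked for typos and inconsistencies. Assay methods differed by source, with transient luciferase assays in mammalian cell lines being common.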

O56A4 = tested on: T2, O56A4
T2 sequence (whole entry): T1 sequence (whole entry) with V247I
Method in brief: as §1

O56A5 V104L = tested on: T3, O56A5 V104L
T3 sequence (whole entry): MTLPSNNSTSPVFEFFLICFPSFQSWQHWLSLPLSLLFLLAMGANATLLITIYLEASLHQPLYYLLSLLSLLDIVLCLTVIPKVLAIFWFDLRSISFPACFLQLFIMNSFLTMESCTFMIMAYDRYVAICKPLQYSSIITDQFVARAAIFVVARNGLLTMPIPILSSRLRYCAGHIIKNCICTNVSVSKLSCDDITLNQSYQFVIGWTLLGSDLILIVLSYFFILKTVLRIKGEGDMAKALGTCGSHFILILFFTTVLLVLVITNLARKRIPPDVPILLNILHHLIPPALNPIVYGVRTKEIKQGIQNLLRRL
Method in brief: as §1

O56B1 C106R L214F = tested on: T4, O56B1 C106R L214F
T4 sequence (whole entry): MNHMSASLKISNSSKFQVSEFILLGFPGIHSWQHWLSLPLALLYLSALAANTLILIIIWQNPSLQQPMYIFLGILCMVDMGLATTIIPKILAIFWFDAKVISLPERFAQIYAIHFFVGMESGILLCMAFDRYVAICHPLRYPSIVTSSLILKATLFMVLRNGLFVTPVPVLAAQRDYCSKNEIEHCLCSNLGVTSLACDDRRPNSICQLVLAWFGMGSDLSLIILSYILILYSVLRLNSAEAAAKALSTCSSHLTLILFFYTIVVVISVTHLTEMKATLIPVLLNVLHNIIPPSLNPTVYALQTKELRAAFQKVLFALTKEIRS
Method in brief: as §1

O56B1 L214F = tested on: T5, O56B1 L214F
T5 sequence (whole entry): T4 sequence (whole entry) with R106C
Method in brief: as §1

O56B4 = tested on: T6, O56B4
T6 sequence (whole entry): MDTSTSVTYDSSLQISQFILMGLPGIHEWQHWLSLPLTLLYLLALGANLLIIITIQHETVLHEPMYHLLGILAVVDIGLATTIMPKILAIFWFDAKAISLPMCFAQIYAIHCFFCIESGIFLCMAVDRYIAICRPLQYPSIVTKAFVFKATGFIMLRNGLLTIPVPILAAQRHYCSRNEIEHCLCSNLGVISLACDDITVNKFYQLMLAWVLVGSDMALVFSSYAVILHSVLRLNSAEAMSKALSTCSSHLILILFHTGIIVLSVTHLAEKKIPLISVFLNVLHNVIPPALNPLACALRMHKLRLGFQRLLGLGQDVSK
Method in brief: as §1

O5AC2 = tested on: T7, O5AC2
T7 sequence (whole entry): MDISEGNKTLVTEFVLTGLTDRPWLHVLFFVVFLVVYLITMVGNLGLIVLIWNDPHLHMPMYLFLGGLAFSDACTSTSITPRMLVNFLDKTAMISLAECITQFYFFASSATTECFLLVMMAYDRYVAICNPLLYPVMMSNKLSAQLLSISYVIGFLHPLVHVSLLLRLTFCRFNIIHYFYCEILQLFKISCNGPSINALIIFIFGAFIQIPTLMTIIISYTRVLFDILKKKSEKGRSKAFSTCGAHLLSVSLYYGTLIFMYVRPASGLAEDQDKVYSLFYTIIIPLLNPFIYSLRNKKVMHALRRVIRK
Method in brief: as §1

O5AK2 M92I = tested on: T8, O5AK2 M92I
T8 sequence (whole entry): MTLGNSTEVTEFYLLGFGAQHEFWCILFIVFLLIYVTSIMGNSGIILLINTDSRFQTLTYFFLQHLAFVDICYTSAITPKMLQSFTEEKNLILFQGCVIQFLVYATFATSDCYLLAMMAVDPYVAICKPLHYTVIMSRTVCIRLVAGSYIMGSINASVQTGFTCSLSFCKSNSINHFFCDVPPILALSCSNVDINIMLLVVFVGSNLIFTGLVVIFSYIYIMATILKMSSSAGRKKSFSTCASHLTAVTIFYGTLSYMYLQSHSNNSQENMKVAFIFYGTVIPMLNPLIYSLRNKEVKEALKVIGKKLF
Method in brief: as §1

O5AN1 C142Y L289F = tested on: T9, O5AN1 C142Y L289F
T9 sequence (whole entry): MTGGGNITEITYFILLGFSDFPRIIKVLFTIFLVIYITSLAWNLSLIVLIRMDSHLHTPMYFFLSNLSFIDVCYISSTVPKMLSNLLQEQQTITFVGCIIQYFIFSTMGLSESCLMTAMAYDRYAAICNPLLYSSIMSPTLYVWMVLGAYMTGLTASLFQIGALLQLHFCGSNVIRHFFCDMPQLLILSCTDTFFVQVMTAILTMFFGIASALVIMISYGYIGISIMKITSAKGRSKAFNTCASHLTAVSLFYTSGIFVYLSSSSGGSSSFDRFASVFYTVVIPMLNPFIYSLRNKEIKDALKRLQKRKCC
Method in brief: as §1

O5AN1 L289F = tested on: T10, O5AN1 L289F
T10 sequence (whole entry): T9 sequence (whole entry) with Y142C
Method in brief: as §1

Measured: odorant receptor agonist call;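 note: active if original authors judged signal statistically different from baseline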

Cc1cnc(C)c(C)n1
inactive: all assays above

CCC1OC(C)=C(O)C1=O (centres undefined)
inactive: all assays above

CC1=C(O)C(=O)C(C)O1 (centres undefined)
inactive: all assays above

CCC1OC(=O)C(O)=C1C (centres undefined)
inactive: all assays above

CC1=NC(C)C(C)S1 (centres undefined)
inactive: all assays above

CCCCCCC=CCCC=O
not listed: O56A4
inactive: all other assays above

CC1=C(O)C(=O)OC1C (centres undefined)
inactive: all assays above

CCCC(S)CCOC(C)=O (centres undefined)
inactive: all assays above
